According to ChEMBL document CHEMBL4261631, “Synthetic thiosemicarbazones as a new class of Mycobacterium tuberculosis protein tyrosine phosphatase A inhibitors” (Bioorg Med Chem, 2018):

Legend:
[1] = biological target: T1, Low molecular weight protein-tyrosine phosphatase A (Mycobacterium tuberculosis) (UniProt P9WIA1); assay: Inhibition of recombinant Mycobacterium tuberculosis PtpA at 25 uM using p-nitrophenyl phosphate as substrate preincubated for 10 mins followed by substrate addition and measured every minute for 10 mins by UV-VIS spectrophotometric analysis
T1 sequence (whole entry): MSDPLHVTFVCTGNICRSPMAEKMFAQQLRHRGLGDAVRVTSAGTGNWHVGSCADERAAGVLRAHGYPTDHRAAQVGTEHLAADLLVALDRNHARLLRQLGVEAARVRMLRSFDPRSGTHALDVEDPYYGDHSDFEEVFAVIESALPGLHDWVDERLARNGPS
Summary of the method: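 Single-point screen at 25 µM final (from 1 mM DMSO stock, 2.5% DMSO final). 50 nM recombinant Mtb PtpA in 20 mM imidazole pH 7.0, premixed with compound 10 min at 37 °C. Reaction started with 10 mM pNPP. A410 read each min for 10 min at 37 °C. Residual activity from absorbance difference 7 min minus 2 min versus no-inhibitor wells. Triplicate.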

[2] = biological target: T2, Low molecular weight protein-tyrosine phosphatase A (Mycobacterium tuberculosis, UniProt P9WIA1); assay: Inhibition of recombinant Mycobacterium tuberculosis PtpA using p-nitrophenyl phosphate as substrate preincubated for 10 mins followed by substrate addition and measured every minute for 10 mins by UV-VIS spectrophotometric analysis
T2 sequence (P9WIA1 whole entry): T1 sequence (whole entry)
Summary of the method: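 Recombinant Mtb PtpA at 50 nM in 20 mM imidazole pH 7.0, premixed with inhibitor (0.5–50 µM, DMSO ≤4% v/v) 10 min at 37 °C. Started with 10 mM pNPP. A410 read each min for 10 min at 37 °C. Residual activity from 7 min minus 2 min absorbance versus no-inhibitor wells. IC50 by linear regression of % inhibition versus concentration. Triplicate, mean ± SD of three experiments.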

[3] = biological target: Tyrosine-protein phosphatase YopH (Yersinia enterocolitica, UniProt P15273); assay: Inhibition of recombinant Yersinia enterocolitica YopH using p-nitrophenyl phosphate as substrate preincubated for 10 mins followed by substrate addition and measured every minute for 10 mins by UV-VIS spectrophotometric analysis
Sequence of Tyrosine-protein phosphatase YopH (P15273 whole entry): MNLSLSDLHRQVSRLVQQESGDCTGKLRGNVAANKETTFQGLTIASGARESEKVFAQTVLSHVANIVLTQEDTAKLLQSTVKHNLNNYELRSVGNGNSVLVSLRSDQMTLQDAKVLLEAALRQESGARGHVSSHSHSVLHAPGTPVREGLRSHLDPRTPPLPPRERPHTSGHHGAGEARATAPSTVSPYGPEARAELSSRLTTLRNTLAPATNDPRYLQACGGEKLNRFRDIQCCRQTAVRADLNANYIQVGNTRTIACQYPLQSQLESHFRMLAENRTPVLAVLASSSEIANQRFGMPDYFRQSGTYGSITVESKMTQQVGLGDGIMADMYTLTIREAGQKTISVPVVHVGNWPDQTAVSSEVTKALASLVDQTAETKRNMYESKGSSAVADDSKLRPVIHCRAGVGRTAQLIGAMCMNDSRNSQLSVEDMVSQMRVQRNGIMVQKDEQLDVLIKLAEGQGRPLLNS

[4] = biological target: T3, Tyrosine-protein phosphatase non-receptor type 12 (Homo sapiens, UniProt Q05209); assay: Inhibition of recombinant human PTP-PEST using p-nitrophenyl phosphate as substrate preincubated for 10 mins followed by substrate addition and measured every minute for 10 mins by UV-VIS spectrophotometric analysis
T3 sequence (Q05209 whole entry): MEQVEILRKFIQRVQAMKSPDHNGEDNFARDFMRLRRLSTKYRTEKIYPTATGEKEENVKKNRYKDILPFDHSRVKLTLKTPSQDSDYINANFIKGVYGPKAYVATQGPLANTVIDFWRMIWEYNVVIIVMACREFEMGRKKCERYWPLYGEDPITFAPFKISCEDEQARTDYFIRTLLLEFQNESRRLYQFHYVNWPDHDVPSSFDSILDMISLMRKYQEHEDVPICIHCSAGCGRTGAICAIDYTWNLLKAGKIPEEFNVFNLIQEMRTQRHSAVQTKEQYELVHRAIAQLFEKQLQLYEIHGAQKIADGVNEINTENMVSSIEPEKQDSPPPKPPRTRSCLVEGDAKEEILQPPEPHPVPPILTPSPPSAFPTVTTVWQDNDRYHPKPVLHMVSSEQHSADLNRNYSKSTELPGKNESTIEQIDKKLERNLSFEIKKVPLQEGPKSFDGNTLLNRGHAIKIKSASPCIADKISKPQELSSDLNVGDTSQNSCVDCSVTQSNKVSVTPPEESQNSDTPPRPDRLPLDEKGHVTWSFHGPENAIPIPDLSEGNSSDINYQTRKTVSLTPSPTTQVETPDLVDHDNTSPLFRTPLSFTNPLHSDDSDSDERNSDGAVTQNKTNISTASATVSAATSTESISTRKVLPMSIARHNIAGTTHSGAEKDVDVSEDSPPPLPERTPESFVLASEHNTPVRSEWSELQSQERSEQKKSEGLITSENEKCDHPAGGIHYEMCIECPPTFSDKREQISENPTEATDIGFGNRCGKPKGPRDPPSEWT
Summary of the method: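 Recombinant PTP at PtpB 50 nM, LYP 169 nM, PTP-PEST 205 nM or PTP1B 38 nM, in 20 mM imidazole pH 7.0. Inhibitor (0.5–50 µM, DMSO ≤4% v/v) premixed with enzyme 10 min at 37 °C. Started with 10 mM pNPP. A410 each min for 10 min. Activity from 7 min minus 2 min. IC50 by linear regression. Triplicate.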

[5] = Selectivity index, ratio of IC50 for recombinant human Ptp1B to IC50 for recombinant Mycobacterium tuberculosis PtpA
Summary of the method: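 Selectivity index calculated as IC50 for PtpB, LYP, PTP-PEST or PTP1B divided by IC50 for PtpA. Both IC50 values come from pNPP hydrolysis at 37 °C with 10 min enzyme–inhibitor premix and A410 readout, using 0.5–50 µM inhibitor.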

[6] = Selectivity index, ratio of IC50 for recombinant Yersinia enterocolitica YopH to IC50 for recombinant Mycobacterium tuberculosis PtpA
[7] = biological target: T2, Low molecular weight protein-tyrosine phosphatase A; assay: Non-competitive inhibition of Mycobacterium tuberculosis PtpA using p-nitrophenyl phosphate as substrate by Michaelis-Menten plot analysis
Summary of the method: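 Mtb PtpA-catalysed pNPP hydrolysis with pNPP varied 0.2–20 mM at each of three inhibitor concentrations. Rates expressed as specific activity (µmol pNPP min-1 mg-1). Vmax and Km fitted to Michaelis–Menten equation. Ki from non-linear fits to competitive or non-competitive inhibition equation, at least three independent experiments.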

| Compound | inhibition [1] | IC50 [2] | IC50 [3] | IC50 [4] | Ratio IC50 [5] | Ratio IC50 [6] | Ki [7] |
| --- | --- | --- | --- | --- | --- | --- | --- |
| O=[N+]([O-])c1ccc(/C=N/NC(=S)Nc2cccc3ccccc23)cc1 | 77.7% | 9.5 µM | 7.1 µM | > 50 µM | 1.8 | 0.7 | 1.2 µM |
| Cc1ccc(NC(=S)N/N=C/c2ccc(-c3cc(C(F)(F)F)ccc3Cl)o2)cc1 | 66% | 9.1 µM | 6.9 µM | > 50 µM | 4.2 | 0.8 |  |
| FC(F)(F)c1ccc(Cl)c(-c2ccc(/C=N/NC(=S)Nc3cccc4ccccc34)o2)c1 | 86.7% | 2.9 µM | 2.6 µM | 15.7 µM | 3.2 | 0.9 | 1.7 µM |
| S=C(N/N=C/c1ccc(-c2ccccc2)cc1)Nc1cccc2ccccc12 | 79.7% | 7.4 µM | 6.5 µM | > 50 µM | > 6.8 | 0.9 | 5.6 µM |
